Assays:
Assay type in all cases: functional
Rattus norvegicus [1] = species: Rattus norvegicus; experiment: Effective dose causing a homovanillic acid (HVA) concentration three fold the control level in rat striatum
Procedure, shortened: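 Male albino Wistar rats (180-250 g) received drug i.p. in 0.9% NaCl with a little ascorbic acid, made fresh and kept from light. Controls got saline-ascorbic acid. Rats were decapitated 2 h later and the corpus striatum dissected. HVA was read fluorometrically as the mean of left and right striata. Four to six doses, 3-6 rats each; threefold-HVA dose taken from log dose-response curves.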

Rattus norvegicus [2] = experiment: Tested for neuroleptic activity by measuring the increase in homovanillic acid (HVA) level in rat nucleus accumbens at dosage of 50 umol/kg
Rattus norvegicus [3] = experiment: Tested for neuroleptic activity by measuring the increase in homovanillic acid (HVA) level in rat nucleus accumbens at dosage of 10 umol/kg
Rattus norvegicus [4] = experiment: Tested for neuroleptic activity by measuring the increase in homovanillic acid (HVA) level in rat tuberculum olfactorium at dosage of 50 umol/kg
Procedure, shortened: (§1)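 Freshly made in 0.9% NaCl with a little ascorbic acid and kept from light, given ip to male Wistar rats (180-250 g); controls got saline-ascorbic acid. Rats decapitated 2 h post-dose and the brain region dissected. HVA was measured by a semiautomatic fluorometric method and expressed as % of control levels. 3-6 rats per dose.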

Rattus norvegicus [5] = experiment: Tested for neuroleptic activity by measuring the increase in homovanillic acid (HVA) level in rat corpus striatum at dosage of 30 umol/kg
Procedure, shortened: (§2)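 Wistar male rats (180-250 g) were dosed i.p. at the stated level in fresh, light-protected 0.9% NaCl with a little ascorbic acid; controls received saline-ascorbic acid. They were decapitated at 2 h and the corpus striatum removed. HVA was assayed by a semiautomatic fluorometric method, averaging both striata, with 3-6 rats per dose. Values are expressed as % of control HVA.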

Rattus norvegicus [6] = experiment: Tested for neuroleptic activity by measuring the increase in homovanillic acid (HVA) level in rat tuberculum olfactorium at dosage of 10 umol/kg; procedure, shortened: as §1
Rattus norvegicus [7] = experiment: Tested for neuroleptic activity by measuring the increase in homovanillic acid (HVA) level in rat corpus striatum at dosage of 20 umol/kg; procedure, shortened: as §2
Rattus norvegicus [8] = experiment: Tested for neuroleptic activity by measuring the increase in homovanillic acid (HVA) level in rat tuberculum olfactorium at dosage of 20 umol/kg; procedure, shortened: as §1
Rattus norvegicus [9] = experiment: Tested for neuroleptic activity by measuring the increase in homovanillic acid (HVA) level in rat nucleus accumbens at dosage of 30 umol/kg
Rattus norvegicus [10] = experiment: Tested for neuroleptic activity by measuring the increase in homovanillic acid (HVA) level in rat tuberculum olfactorium at dosage of 30 umol/kg; procedure, shortened: as §1
Rattus norvegicus [11] = experiment: Tested for neuroleptic activity by measuring the increase in homovanillic acid (HVA) level in rat corpus striatum at dosage of 10 umol/kg; procedure, shortened: as §2
Rattus norvegicus [12] = experiment: Tested for neuroleptic activity by measuring the increase in homovanillic acid (HVA) level in rat corpus striatum at dosage of 50 umol/kg; procedure, shortened: as §2
Rattus norvegicus [13] = experiment: Tested for neuroleptic activity by measuring the increase in homovanillic acid (HVA) level in rat nucleus accumbens at dosage of 20 umol/kg
Rattus norvegicus [14] = experiment: Tested for neuroleptic activity by measuring the increase in homovanillic acid (HVA) level in rat corpus striatum at dosage of 5 umol/kg; procedure, shortened: as §2
Rattus norvegicus [15] = experiment: Tested for neuroleptic activity by measuring the increase in homovanillic acid (HVA) level in rat corpus striatum at dosage of 25 umol/kg; procedure, shortened: as §2
Rattus norvegicus [16] = experiment: Tested for neuroleptic activity by measuring the increase in homovanillic acid (HVA) level in rat tuberculum olfactorium at dosage of 5 umol/kg; procedure, shortened: as §1
Rattus norvegicus [17] = experiment: Tested for neuroleptic activity by measuring the increase in homovanillic acid (HVA) level in rat corpus striatum at dosage of 15 umol/kg; procedure, shortened: as §2
Rattus norvegicus [18] = experiment: Tested for neuroleptic activity by measuring the increase in homovanillic acid (HVA) level in rat tuberculum olfactorium at dosage of 25 umol/kg; procedure, shortened: as §1
Rattus norvegicus [19] = experiment: Tested for neuroleptic activity by measuring the increase in homovanillic acid (HVA) level in rat nucleus accumbens at dosage of 5 umol/kg
Rattus norvegicus [20] = experiment: Tested for neuroleptic activity by measuring the increase in homovanillic acid (HVA) level in rat nucleus accumbens at dosage of 25 umol/kg
Rattus norvegicus [21] = experiment: Tested for neuroleptic activity by measuring the increase in homovanillic acid (HVA) level in rat tuberculum olfactorium at dosage of 15 umol/kg; procedure, shortened: as §1
Rattus norvegicus [22] = experiment: Tested for neuroleptic activity by measuring the increase in homovanillic acid (HVA) level in rat nucleus accumbens at dosage of 15 umol/kg; procedure, shortened: as §1
Rattus norvegicus [23] = experiment: Tested for neuroleptic activity by measuring the increase in homovanillic acid (HVA) level in rat corpus striatum at dosage of 75 umol/kg; procedure, shortened: as §2
Rattus norvegicus [24] = experiment: Tested for neuroleptic activity by measuring the increase in homovanillic acid (HVA) level in rat nucleus accumbens at dosage of 75 umol/kg
Rattus norvegicus [25] = experiment: Tested for neuroleptic activity by measuring the increase in homovanillic acid (HVA) level in rat tuberculum olfactorium at dosage of 75 umol/kg; procedure, shortened: as §1

With `CN(C)CCCN1c2cc(Cl)ccc2Sc2ccsc21` the ED300 (Rattus norvegicus [1]) was 350 µM/kg.

`CN(C)CCCN1c2cc(C(F)(F)F)ccc2Sc2sccc21` gave an HVA control (Rattus norvegicus [2]) of 510%, an HVA control (Rattus norvegicus [3]) of 250% and an HVA control (Rattus norvegicus [4]) of 300%. The ED300 (Rattus norvegicus [1]) was 6.1 µM/kg, the HVA control (Rattus norvegicus [5]) was 430% and the HVA control (Rattus norvegicus [6]) was 180%. For the same molecule, the HVA control (Rattus norvegicus [7]) was 410%, the HVA control (Rattus norvegicus [8]) was 240% and the HVA control (Rattus norvegicus [9]) was 360%. For the same molecule, the HVA control (Rattus norvegicus [10]) was 280%, the HVA control (Rattus norvegicus [11]) was 320% and the HVA control (Rattus norvegicus [12]) was 510%. The HVA control (Rattus norvegicus [13]) was 350%.

`CN(C)CCCN1c2ccccc2Sc2cscc21` was tested, and the ED300 (Rattus norvegicus [1]) was 460 µM/kg.

For `CN(C)CCCN1c2cscc2Sc2ccc(C(F)(F)F)cc21`, the HVA control (Rattus norvegicus [14]) was 140%, the HVA control (Rattus norvegicus [3]) was 185% and the HVA control (Rattus norvegicus [15]) was 445%. The HVA control (Rattus norvegicus [16]) was 100%, the HVA control (Rattus norvegicus [17]) was 340% and the ED300 (Rattus norvegicus [1]) was 9.2 µM/kg. It also gave an HVA control (Rattus norvegicus [18]) of 270%, an HVA control (Rattus norvegicus [19]) of 125% and an HVA control (Rattus norvegicus [6]) of 160%. For the same molecule, the HVA control (Rattus norvegicus [20]) was 390%, the HVA control (Rattus norvegicus [11]) was 310% and the HVA control (Rattus norvegicus [21]) was 210%. The HVA control (Rattus norvegicus [22]) was 260%.

Work on `CN(C)CCCN1c2cscc2Sc2ccc(Cl)cc21` yielded an ED300 (Rattus norvegicus [1]) of 19.2 µM/kg.

For `CN(C)CCCN1c2cc(C(F)(F)F)ccc2Sc2ccsc21`, the HVA control (Rattus norvegicus [2]) was 180%, the HVA control (Rattus norvegicus [4]) was 150% and the HVA control (Rattus norvegicus [17]) was 130%. For the same molecule, the ED300 (Rattus norvegicus [1]) was 30.1 µM/kg, the HVA control (Rattus norvegicus [23]) was 440% and the HVA control (Rattus norvegicus [24]) was 375%. For the same molecule, the HVA control (Rattus norvegicus [25]) was 200%, the HVA control (Rattus norvegicus [12]) was 310% and the HVA control (Rattus norvegicus [22]) was 100%.

`CN(C)CCCN1c2ccccc2Sc2sccc21` showed an ED300 (Rattus norvegicus [1]) of 480 µM/kg.

With `CN(C)CCCN1c2cc(Cl)ccc2Sc2sccc21` the ED300 (Rattus norvegicus [1]) was 36 µM/kg.

For `Cl.OCCN1CCN(CCCN2c3ccccc3Sc3sccc32)CC1`, the ED300 (Rattus norvegicus [1]) was 18.9 µM/kg.

`Cl.OCCN1CCN(CCCN2c3cc(Cl)ccc3Sc3sccc32)CC1` was tested, and the ED300 (Rattus norvegicus [1]) was 3.27 µM/kg.

`Cl.OCCN1CCN(CCCN2c3cc(C(F)(F)F)ccc3Sc3ccsc32)CC1` was tested, and the ED300 (Rattus norvegicus [1]) was 4 µM/kg.

`Cl.OCCN1CCN(CCCN2c3cc(C(F)(F)F)ccc3Sc3sccc32)CC1` gave an ED300 (Rattus norvegicus [1]) of 0.75 µM/kg.

For `Cl.OCCN1CCN(CCCN2c3cscc3Sc3ccc(C(F)(F)F)cc32)CC1`, the ED300 (Rattus norvegicus [1]) was 0.54 µM/kg.

Molecule `Cl.OCCN1CCN(CCCN2c3cc(Cl)ccc3Sc3ccsc32)CC1` has an ED300 (Rattus norvegicus [1]) of 20.5 µM/kg.

`Cl.OCCN1CCN(CCCN2c3cscc3Sc3ccc(Cl)cc32)CC1` gave an ED300 (Rattus norvegicus [1]) of 1.5 µM/kg.

`Cl.OCCN1CCN(CCCN2c3ccccc3Sc3cscc32)CC1` showed an ED300 (Rattus norvegicus [1]) of 13.7 µM/kg.

From ChEMBL document CHEMBL1121628, “Synthesis of isomeric thienobenzothiazines and their effect on dopamine metabolism in rat brain” (1980)
